Experimental data published in ChEMBL document CHEMBL4152196, “Design, synthesis and biological evaluation of novel trimethylangelicin analogues targeting nuclear factor kB (NF-kB)” (Eur J Med Chem, 2018).
Active and inactive are the calls of the source. The calls are words filed in the database; no cut-off is given here.

Key:
Salmonella typhimurium [1] = test: Genotoxicity in Salmonella typhimurium TA100 assessed as revertant colonies at 50 uL/plate in presence of Sprague-Dawley rat S9 metabolic activation after 72 hrs by Ames test (reference value: 1); format: toxicity, organism-based; settings: salmonella enterica subsp. enterica serovar typhimurium
Salmon testes DNA [2] = test: Binding affinity to salmon testes DNA assessed as furocoumarin-pyrimidine base formation in presence of 15 J/cm2 UVA light irradiation by TLC analysis; format: nucleic-acid assay; settings: Salmonidae
IB3-1 [3] = test: Inhibition of TNF-alpha induced IL-15 production in human IB3-1 cells at 1 uM preincubated for 5 hrs followed by TNF-alpha stimulation and measured after 24 hrs relative to control; format: functional
Outline: (§1)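 IB3-1 cells (CF patient, ΔF508/W1282X, adeno12/SV40-immortalized) grown in LHC-8 with 5% FBS, no gentamycin, 37°C/5% CO₂; 60% confluent monolayers seeded, compound added after 24 h, 5 h before 80 ng/ml TNF-α, then 24 h further incubation. Cytokines in supernatants measured by Bioplex 27-plex Luminex bead assay: beads, detection antibody, streptavidin–phycoerythrin, 30/30/10 min at room temperature.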

Salmonella typhimurium [4] = test: Genotoxicity in Salmonella typhimurium TA100 assessed as revertant colonies at 10 uL/plate in absence of Sprague-Dawley rat S9 metabolic activation after 72 hrs by Ames test (reference value: 1); format: toxicity, organism-based; settings: salmonella enterica subsp. enterica serovar typhimurium
Salmonella typhimurium [5] = test: Genotoxicity in Salmonella typhimurium TA100 assessed as revertant colonies at 1 uL/plate in presence of Sprague-Dawley rat S9 metabolic activation after 72 hrs by Ames test (reference value: 1); format: toxicity, organism-based; settings: salmonella enterica subsp. enterica serovar typhimurium
Salmonella typhimurium [6] = test: Genotoxicity in Salmonella typhimurium TA100 assessed as revertant colonies at 5 uL/plate in absence of Sprague-Dawley rat S9 metabolic activation after 72 hrs by Ames test (reference value: 1); format: toxicity, organism-based; settings: salmonella enterica subsp. enterica serovar typhimurium
Salmonella typhimurium [7] = test: Genotoxicity in Salmonella typhimurium TA1535 assessed as revertant colonies at 5 uL/plate in absence of Sprague-Dawley rat S9 metabolic activation after 72 hrs by Ames test (reference value: 1); format: toxicity, organism-based; settings: salmonella enterica subsp. enterica serovar typhimurium
Salmonella typhimurium [8] = test: Genotoxicity in Salmonella typhimurium TA98 assessed as revertant colonies at 5 uL/plate in presence of Sprague-Dawley rat S9 metabolic activation after 72 hrs by Ames test (reference value: 1); format: toxicity, organism-based; settings: salmonella enterica subsp. enterica serovar typhimurium
Salmonella typhimurium [9] = test: Genotoxicity in Salmonella typhimurium TA97A assessed as revertant colonies at 1 uL/plate in absence of Sprague-Dawley rat S9 metabolic activation after 72 hrs by Ames test (reference value: 1); format: toxicity, organism-based; settings: salmonella enterica subsp. enterica serovar typhimurium
Salmonella typhimurium [10] = test: Genotoxicity in Salmonella typhimurium TA98 assessed as revertant colonies at 100 uL/plate in absence of Sprague-Dawley rat S9 metabolic activation after 72 hrs by Ames test (reference value: 1); format: toxicity, organism-based; settings: salmonella enterica subsp. enterica serovar typhimurium
IB3-1 [11] = test: Inhibition of TNF-alpha induced PDGF-B chain production in human IB3-1 cells at 1 uM preincubated for 5 hrs followed by TNF-alpha stimulation and measured after 24 hrs relative to control; format: functional; outline: as §1
Homo sapiens [12] = organism: Homo sapiens; test: Inhibition of NF-kappaB (unknown origin) assessed as decrease in NF-kappaB/DNA interaction at 12.5 uM using 32P-labeled target NF-kappaB double-stranded oligonucleotide after 30 mins by EMSA
Salmonella typhimurium [13] = test: Genotoxicity in Salmonella typhimurium TA97A assessed as revertant colonies at 10 uL/plate in absence of Sprague-Dawley rat S9 metabolic activation after 72 hrs by Ames test (reference value: 1); format: toxicity, organism-based; settings: salmonella enterica subsp. enterica serovar typhimurium
Salmonella typhimurium [14] = test: Genotoxicity in Salmonella typhimurium TA1535 assessed as revertant colonies at 1 uL/plate in presence of Sprague-Dawley rat S9 metabolic activation after 72 hrs by Ames test (reference value: 1); format: toxicity, organism-based; settings: salmonella enterica subsp. enterica serovar typhimurium
Salmonella typhimurium [15] = test: Genotoxicity in Salmonella typhimurium TA100 assessed as revertant colonies at 1 uL/plate in absence of Sprague-Dawley rat S9 metabolic activation after 72 hrs by Ames test (reference value: 1); format: toxicity, organism-based; settings: salmonella enterica subsp. enterica serovar typhimurium
Homo sapiens [16] = organism: Homo sapiens; test: Inhibition of NF-kappaB (unknown origin) assessed as decrease in NF-kappaB/DNA interaction at 12.5 to 100 uM using 32P-labeled target NF-kappaB double-stranded oligonucleotide after 30 mins by EMSA
Outline: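 Purified NF-κB p50 (0.1 µl/20 µl, 50 gsu) was combined with 0.25 ng of ³²P-labeled double-stranded NF-κB consensus oligonucleotide. Bound 30 min at room temperature, then run on 6% polyacrylamide in 0.25× TBE at 200 V. IC₅₀ is 50% inhibition of the complex.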

Salmonella typhimurium [17] = test: Genotoxicity in Salmonella typhimurium TA98 assessed as revertant colonies at 10 uL/plate in absence of Sprague-Dawley rat S9 metabolic activation after 72 hrs by Ames test (reference value: 1); format: toxicity, organism-based; settings: salmonella enterica subsp. enterica serovar typhimurium
Salmonella typhimurium [18] = test: Genotoxicity in Salmonella typhimurium TA100 assessed as revertant colonies at 50 uL/plate in absence of Sprague-Dawley rat S9 metabolic activation after 72 hrs by Ames test (reference value: 1); format: toxicity, organism-based; settings: salmonella enterica subsp. enterica serovar typhimurium
Salmonella typhimurium [19] = test: Genotoxicity in Salmonella typhimurium TA97A assessed as revertant colonies at 100 uL/plate in absence of Sprague-Dawley rat S9 metabolic activation after 72 hrs by Ames test (reference value: 1); format: toxicity, organism-based; settings: salmonella enterica subsp. enterica serovar typhimurium
Salmon testes DNA [20] = test: Binding affinity to salmon testes DNA assessed as DNA intercalation by linear flow dichroism analysis; settings: Salmonidae
Salmonella typhimurium [21] = test: Genotoxicity in Salmonella typhimurium TA98 assessed as revertant colonies at 1 uL/plate in absence of Sprague-Dawley rat S9 metabolic activation after 72 hrs by Ames test (reference value: 1); format: toxicity, organism-based; settings: salmonella enterica subsp. enterica serovar typhimurium
IB3-1 [22] = test: Inhibition of TNF-alpha induced IFN-gamma production in human IB3-1 cells at 1 uM preincubated for 5 hrs followed by TNF-alpha stimulation and measured after 24 hrs relative to control; format: functional; outline: as §1
Salmonella typhimurium [23] = test: Genotoxicity in Salmonella typhimurium TA98 assessed as revertant colonies at 10 uL/plate in presence of Sprague-Dawley rat S9 metabolic activation after 72 hrs by Ames test (reference value: 1); format: toxicity, organism-based; settings: salmonella enterica subsp. enterica serovar typhimurium
Salmonella typhimurium [24] = test: Genotoxicity in Salmonella typhimurium TA1535 assessed as revertant colonies at 100 uL/plate in presence of Sprague-Dawley rat S9 metabolic activation after 72 hrs by Ames test (reference value: 1); format: toxicity, organism-based; settings: salmonella enterica subsp. enterica serovar typhimurium
Salmon testes DNA [25] = test: Induction of damage in salmon testes DNA at 100 uM in presence of 2.5 to 7.5 J/cm2 UVA irradiation by ethidium bromide dye-based agarose gel electrophoresis analysis; format: nucleic-acid assay; settings: salmonidae
Salmonella typhimurium [26] = test: Genotoxicity in Salmonella typhimurium TA98 assessed as revertant colonies at 50 uL/plate in absence of Sprague-Dawley rat S9 metabolic activation after 72 hrs by Ames test (reference value: 1); format: toxicity, organism-based; settings: salmonella enterica subsp. enterica serovar typhimurium

Activity (Salmon testes DNA [2]): inactive | inhibition (Homo sapiens [12]): Active | inhibition (Homo sapiens [16]): Active | Activity (Salmon testes DNA [20]): inactive
Structure (SMILES): CCc1cc2c(C(C)C)cc(=O)oc2c2c(C)coc12
T/C (Salmonella typhimurium [1]): 1.2 | inhibition at 1 µM (IB3-1 [3]): > 20% | T/C (Salmonella typhimurium [4]): 0.8 | T/C (Salmonella typhimurium [5]): 1.1 | T/C (Salmonella typhimurium [6]): 1 | T/C (Salmonella typhimurium [7]): 1.1 | T/C (Salmonella typhimurium [8]): 0.6 | T/C (Salmonella typhimurium [9]): 1.1 | T/C (Salmonella typhimurium [10]): 1.2 | inhibition at 1 µM (IB3-1 [11]): > 20% | T/C (Salmonella typhimurium [13]): 1.2 | T/C (Salmonella typhimurium [14]): 1.1 | T/C (Salmonella typhimurium [15]): 0.8 | T/C (Salmonella typhimurium [17]): 1.3 | T/C (Salmonella typhimurium [18]): 0.9 | T/C (Salmonella typhimurium [19]): 1 | T/C (Salmonella typhimurium [21]): 1.1 | inhibition at 1 µM (IB3-1 [22]): > 20% | T/C (Salmonella typhimurium [23]): 0.7 | T/C (Salmonella typhimurium [24]): 0.8 | Activity (Salmon testes DNA [25]): Not Active | T/C (Salmonella typhimurium [26]): 1.2
